Experimental data: ChEMBL document CHEMBL2384911 (Bioorg Med Chem, 2013)
The source made the active and inactive calls. The rule behind the calls is not given here.

Columns and labels:
in vivo = conditions: Sprague-Dawley, rat, plasma, iv, 1 mg/kg
Liver microsomes [1] = experiment: Metabolic stability in human liver microsomes assessed as compound remaining by capillary-HPLC/MS analysis; format: ADME, Microsome
Procedure, shortened: (§1)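 Parent compound added from 2 mM DMSO stock to liver microsomes (20 mg protein/mL) in 100 mM phosphate buffer pH 7.4 with alamethicin and UDPGA. Pre-incubated 3 min at 37 °C, started with NADPH-regenerating system, run up to 60 min at 37 °C. Stopped with ice-cold CH3CN, centrifuged, diluted, analysed by capillary-HPLC/MS; peak areas not corrected for response factors.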

Liver microsomes [2] = experiment: Metabolic stability in rat liver microsomes assessed as compound remaining by capillary-HPLC/MS analysis; format: ADME, Microsome
Procedure, shortened: as §1

[3] = AUC (0 to 48 hrs) in Sprague-Dawley rat at 1 mg/kg, iv administered as bolus dose; format: ADME, organism-based; parameters: time < 48 hr, dose 1 mg/kg, route intravenous; conditions: plasma
Procedure, shortened: (§2)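 Single IV bolus into femoral vein, 1 mg/kg in 0.5 mL/kg vehicle (30% NMP, 70% PEG200). Serial blood samples taken from femoral artery for up to 48 h, stored at −20 °C. Proteins precipitated with CH3CN containing internal standard, then LC/MS/MS with ESI; LLOQ 0.4 ng mL. Parameters from non-compartmental analysis.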

Rattus norvegicus = experiment: AUC (0 to 48 hrs) in Sprague-Dawley rat assessed as N-[4-Methyl-3-[[4-(3-pyridinyl)-2-pyrimidinyl]amino]-phenyl]-4-(1-piperazinylmethyl)benzamide at 1 mg/kg, iv administered as bolus dose; format: ADME, organism-based, Plasma; parameters: time < 48 hr, dose 1 mg/kg, route intravenous; conditions: in vivo
Procedure, shortened: as §2

[4] = target: Mast/stem cell growth factor receptor Kit (Homo sapiens, UniProt P10721, K642E); experiment: Inhibition of KIT K642E mutant autophosphorylation (unknown origin) expressed in human GIST882 cells by ELISA; format: cell-based
Chain of Mast/stem cell growth factor receptor Kit (P10721 26-976 K642E limits assumed): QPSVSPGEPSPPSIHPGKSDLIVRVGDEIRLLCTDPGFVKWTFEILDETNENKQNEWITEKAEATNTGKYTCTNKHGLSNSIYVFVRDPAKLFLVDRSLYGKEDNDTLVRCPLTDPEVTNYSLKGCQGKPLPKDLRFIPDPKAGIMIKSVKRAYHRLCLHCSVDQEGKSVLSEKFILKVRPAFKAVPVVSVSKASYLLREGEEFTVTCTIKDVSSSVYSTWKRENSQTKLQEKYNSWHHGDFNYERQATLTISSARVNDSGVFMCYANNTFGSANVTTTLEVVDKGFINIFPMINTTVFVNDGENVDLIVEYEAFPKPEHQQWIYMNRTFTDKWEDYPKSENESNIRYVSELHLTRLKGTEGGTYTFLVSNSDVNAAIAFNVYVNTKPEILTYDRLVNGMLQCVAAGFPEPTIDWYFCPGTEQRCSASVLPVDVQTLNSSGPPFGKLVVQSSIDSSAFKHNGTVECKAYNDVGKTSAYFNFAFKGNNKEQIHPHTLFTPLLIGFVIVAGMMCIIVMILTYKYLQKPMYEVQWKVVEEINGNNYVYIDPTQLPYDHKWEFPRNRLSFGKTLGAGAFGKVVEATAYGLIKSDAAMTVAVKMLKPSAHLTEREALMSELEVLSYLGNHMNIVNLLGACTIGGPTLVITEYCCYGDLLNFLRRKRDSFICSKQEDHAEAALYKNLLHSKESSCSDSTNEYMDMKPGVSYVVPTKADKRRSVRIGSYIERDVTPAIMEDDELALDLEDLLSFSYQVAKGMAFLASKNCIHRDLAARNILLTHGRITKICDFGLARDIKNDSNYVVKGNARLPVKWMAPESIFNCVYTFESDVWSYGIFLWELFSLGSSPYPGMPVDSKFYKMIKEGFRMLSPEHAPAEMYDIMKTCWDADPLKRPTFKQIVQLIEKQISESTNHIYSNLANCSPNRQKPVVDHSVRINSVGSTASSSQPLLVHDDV

Bcr/Abl fusion protein [5] = target: T1, Bcr/Abl fusion protein (Homo sapiens, UniProt P00519); experiment: Inhibition of human BCR-ABL1 (unknown origin) expressed in mouse 32D cells; format: cell-based
T1 sequence (P00519 whole entry, the tested form may be a part): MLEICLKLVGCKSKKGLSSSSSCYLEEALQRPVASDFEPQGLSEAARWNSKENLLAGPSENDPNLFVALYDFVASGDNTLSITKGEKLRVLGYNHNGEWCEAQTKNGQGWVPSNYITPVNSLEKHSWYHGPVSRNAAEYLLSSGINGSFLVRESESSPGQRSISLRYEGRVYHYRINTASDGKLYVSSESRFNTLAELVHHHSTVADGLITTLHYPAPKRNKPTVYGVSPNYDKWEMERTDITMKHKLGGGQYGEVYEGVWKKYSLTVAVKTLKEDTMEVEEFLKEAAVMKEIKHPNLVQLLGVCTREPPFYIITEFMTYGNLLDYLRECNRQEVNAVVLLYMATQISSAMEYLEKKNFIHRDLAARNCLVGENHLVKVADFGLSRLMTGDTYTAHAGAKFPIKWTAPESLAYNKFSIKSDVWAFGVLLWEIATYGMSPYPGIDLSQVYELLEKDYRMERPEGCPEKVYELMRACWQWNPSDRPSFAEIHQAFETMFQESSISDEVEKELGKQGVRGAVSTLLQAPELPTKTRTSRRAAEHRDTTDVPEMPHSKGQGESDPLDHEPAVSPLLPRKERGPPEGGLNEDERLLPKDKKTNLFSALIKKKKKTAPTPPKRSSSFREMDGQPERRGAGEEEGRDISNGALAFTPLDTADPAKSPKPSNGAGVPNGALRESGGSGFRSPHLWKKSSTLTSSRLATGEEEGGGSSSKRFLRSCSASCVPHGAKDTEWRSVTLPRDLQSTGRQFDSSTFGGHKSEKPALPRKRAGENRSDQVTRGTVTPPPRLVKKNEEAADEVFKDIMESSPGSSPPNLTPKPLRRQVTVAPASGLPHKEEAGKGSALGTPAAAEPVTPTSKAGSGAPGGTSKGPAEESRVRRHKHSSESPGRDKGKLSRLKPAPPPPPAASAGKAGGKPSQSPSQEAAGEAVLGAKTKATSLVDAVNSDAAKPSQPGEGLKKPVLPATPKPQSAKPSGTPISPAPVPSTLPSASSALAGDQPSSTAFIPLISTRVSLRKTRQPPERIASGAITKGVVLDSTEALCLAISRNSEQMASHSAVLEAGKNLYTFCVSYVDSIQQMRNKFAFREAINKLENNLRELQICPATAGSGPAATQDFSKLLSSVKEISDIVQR
T1 sequence (P11274 whole entry, further chain, the tested form may be a part): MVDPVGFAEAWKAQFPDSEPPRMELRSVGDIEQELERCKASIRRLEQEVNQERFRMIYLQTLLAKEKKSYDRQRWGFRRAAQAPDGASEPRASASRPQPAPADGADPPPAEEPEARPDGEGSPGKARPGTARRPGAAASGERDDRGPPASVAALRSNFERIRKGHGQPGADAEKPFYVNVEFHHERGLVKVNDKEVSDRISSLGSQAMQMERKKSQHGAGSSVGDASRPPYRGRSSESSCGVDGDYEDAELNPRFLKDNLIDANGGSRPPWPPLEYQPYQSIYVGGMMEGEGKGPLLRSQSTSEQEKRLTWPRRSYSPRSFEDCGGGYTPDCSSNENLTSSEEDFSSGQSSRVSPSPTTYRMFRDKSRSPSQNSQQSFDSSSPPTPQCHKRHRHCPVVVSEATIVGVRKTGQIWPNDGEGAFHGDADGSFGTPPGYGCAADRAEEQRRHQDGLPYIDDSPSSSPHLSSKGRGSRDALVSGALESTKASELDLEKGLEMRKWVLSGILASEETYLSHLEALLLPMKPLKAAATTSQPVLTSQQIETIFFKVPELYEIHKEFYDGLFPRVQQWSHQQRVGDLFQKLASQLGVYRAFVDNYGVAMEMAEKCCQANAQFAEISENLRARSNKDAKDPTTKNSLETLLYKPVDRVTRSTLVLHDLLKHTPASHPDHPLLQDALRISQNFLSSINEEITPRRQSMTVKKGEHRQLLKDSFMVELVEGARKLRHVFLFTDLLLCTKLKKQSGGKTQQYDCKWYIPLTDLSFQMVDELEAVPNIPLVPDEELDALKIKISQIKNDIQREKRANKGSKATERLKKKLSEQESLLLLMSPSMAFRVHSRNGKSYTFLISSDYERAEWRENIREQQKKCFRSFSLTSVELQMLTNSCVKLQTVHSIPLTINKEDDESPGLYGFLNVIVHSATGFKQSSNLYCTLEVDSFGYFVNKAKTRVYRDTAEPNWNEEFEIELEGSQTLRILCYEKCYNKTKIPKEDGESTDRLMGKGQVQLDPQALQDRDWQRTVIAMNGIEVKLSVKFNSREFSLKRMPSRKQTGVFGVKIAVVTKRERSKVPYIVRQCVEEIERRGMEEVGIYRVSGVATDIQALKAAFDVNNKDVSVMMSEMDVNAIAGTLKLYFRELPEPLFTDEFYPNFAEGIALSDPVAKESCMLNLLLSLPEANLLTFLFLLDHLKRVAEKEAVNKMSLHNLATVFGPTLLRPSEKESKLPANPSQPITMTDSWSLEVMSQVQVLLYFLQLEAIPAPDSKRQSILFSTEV

Bcr/Abl fusion protein [6] = target: T1, Bcr/Abl fusion protein; experiment: Inhibition of human BCR-ABL1 autophosphorylation expressed in mouse BA/F3 cells by ELISA; format: cell-based, BaF3
Bcr/Abl fusion protein [7] = target: T1, Bcr/Abl fusion protein; experiment: Inhibition of human BCR-ABL1 expressed in mouse BA/F3 cells assessed as cell growth inhibition by ATP-depletion assay; format: cell-based, BaF3
[8] = target: Bcr/Abl fusion protein (Homo sapiens) (UniProt P00519+P11274); experiment: Inhibition of human BCR-ABL1 autophosphorylation expressed in mouse BA/F3 cells at < 3000 nM by ELISA; format: cell-based; conditions: BaF3
Chain of Bcr/Abl fusion protein (Homo sapiens) (P00519 whole entry, looked up, the tested form may be a part): as the sequence (P00519 whole entry, the tested form may be a part) above
Chain of Bcr/Abl fusion protein (Homo sapiens) (P11274 whole entry, looked up, the tested form may be a part): as the sequence (P11274 whole entry, further chain, the tested form may be a part) above

[9] = system: Mast/stem cell growth factor receptor Kit (Homo sapiens), P10721 [K642E]; experiment: Inhibition of KIT K642E mutant autophosphorylation (unknown origin) expressed in human GIST882 cells at < 3000 nM by ELISA; format: cell-based
Chain of Mast/stem cell growth factor receptor Kit (Homo sapiens), P10721 [K642E] (P10721 whole entry K642E): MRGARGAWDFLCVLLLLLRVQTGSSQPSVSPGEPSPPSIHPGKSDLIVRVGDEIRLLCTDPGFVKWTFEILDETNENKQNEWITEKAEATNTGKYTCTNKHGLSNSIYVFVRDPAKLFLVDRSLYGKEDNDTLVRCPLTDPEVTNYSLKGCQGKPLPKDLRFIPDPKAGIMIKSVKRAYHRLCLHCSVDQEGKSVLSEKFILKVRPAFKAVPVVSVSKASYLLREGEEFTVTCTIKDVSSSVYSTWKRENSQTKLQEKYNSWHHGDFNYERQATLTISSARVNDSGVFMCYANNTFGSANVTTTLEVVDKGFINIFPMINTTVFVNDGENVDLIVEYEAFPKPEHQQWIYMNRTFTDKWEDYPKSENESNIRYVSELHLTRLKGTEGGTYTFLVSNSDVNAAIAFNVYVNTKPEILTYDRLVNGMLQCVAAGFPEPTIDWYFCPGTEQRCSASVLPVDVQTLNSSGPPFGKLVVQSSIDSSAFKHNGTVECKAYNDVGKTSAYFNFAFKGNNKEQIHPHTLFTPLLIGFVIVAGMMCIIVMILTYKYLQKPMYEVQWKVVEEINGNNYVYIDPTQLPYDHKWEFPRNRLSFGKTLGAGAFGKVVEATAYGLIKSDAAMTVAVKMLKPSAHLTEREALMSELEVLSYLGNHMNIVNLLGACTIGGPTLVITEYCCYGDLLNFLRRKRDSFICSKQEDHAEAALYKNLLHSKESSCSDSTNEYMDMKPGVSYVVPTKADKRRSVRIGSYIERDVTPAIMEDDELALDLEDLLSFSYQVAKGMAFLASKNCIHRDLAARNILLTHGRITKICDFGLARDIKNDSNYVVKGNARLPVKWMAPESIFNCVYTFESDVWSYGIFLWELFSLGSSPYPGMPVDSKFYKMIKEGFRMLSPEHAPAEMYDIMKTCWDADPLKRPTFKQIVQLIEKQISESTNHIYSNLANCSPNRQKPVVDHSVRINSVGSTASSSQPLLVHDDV

Structure (SMILES)	inhibition [8]	inhibition [9]	AUC (in vivo) [µM·h]	Stability (Liver microsomes [1]) [%]	Stability (Liver microsomes [2]) [%]	AUC(0-t) at 48 h [3] [µM·h]	AUC (Rattus norvegicus) [µM·h]	other results
[2H]C([2H])([2H])N1CCN(Cc2ccc(C(=O)Nc3ccc(C)c(Nc4nccc(-c5cccnc5)n4)c3)cc2)CC1	–	–	1.85	81.9	80.9	1.15	0.011	–
Cc1ccc(NC(=O)c2ccc(CN3CCNCC3)cc2)cc1Nc1nccc(-c2cccnc2)n1	–	–	–	–	–	–	–	IC50 [4]: 342 nM; IC50 (Bcr/Abl fusion protein [5]): 512 nM; IC50 (Bcr/Abl fusion protein [6]): 2230 nM; IC50 (Bcr/Abl fusion protein [7]): 1560 nM
Cc1ccc(NC(=O)c2ccc(CN3CCN(C)C(=O)C3)cc2)cc1Nc1nccc(-c2cccnc2)n1	inactive	inactive	–	–	–	–	–	–
Cc1ccc(NC(=O)c2ccc(CN3CCN(C)CC3)cc2)cc1Nc1nccc(-c2cccnc2)n1 [IMATINIB]	–	–	1.97	67.3	77.2	1.42	0.0339	–

More lines, main results first:

inhibition [8]	inhibition [9]	Structure (SMILES)	AUC (in vivo) [µM·h]	Stability (Liver microsomes [1]) [%]	Stability (Liver microsomes [2]) [%]	AUC(0-t) at 48 h [3] [µM·h]	AUC (Rattus norvegicus) [µM·h]	other results
inactive	inactive	CC(=O)N1CCN(Cc2ccc(C(=O)Nc3ccc(C)c(Nc4nccc(-c5cccnc5)n4)c3)cc2)CC1	–	–	–	–	–	–
inactive	inactive	Cc1ccc(NC(=O)c2ccc(CN3CCN(C=O)CC3)cc2)cc1Nc1nccc(-c2cccnc2)n1	–	–	–	–	–	–
